Measured values: ChEMBL document CHEMBL1152741, “Discovery, design, and synthesis of anti-metastatic lead phenylmethylene hydantoins inspired by marine natural products” (Bioorg Med Chem, 2009)
Activity calls are given as the source filed them. No cut-off for these calls is given here.

Tests used:
PC-3M [1] = experiment: Antiinvasive activity in human PC3M cells expressing CTR assessed as change in core spheroid at => 100 uM after 48 hrs by spheroid disaggregation assay; format: functional, cell-based
[2] = Antimetastatic activity against human PC3M cells expressing CTR assessed as reduction in migration area at 200 uM after 48 hrs by spheroid disaggregation assay; format: functional, PC-3M
Method in brief: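 PC-3M-CT+ cells (which secrete calcitonin and carry CTR) are formed into spheroids from 5 × 10^4/mL cells in serum-free RPMI 1640. Plates are rocked 2 days at 37°C, giving spheroids of 150–300 μm. Single spheroids are placed on ECM-coated wells in serum-free medium, with t = 0 set at 1 h. They are photographed, kept 48 h at 37°C, then fixed and Diff-Quik stained. Radial migration distance is measured by micrometer after subtracting the initial diameter. Compounds are tested at 200 μM.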

[3] = Antiinvasive activity in human PC3M cells expressing CTR assessed as inhibition of calcitonin-induced cell migration after 24 hrs by spheroid disaggregation assay; format: functional, cell-based; conditions: PC-3M
PC-3M [4] = experiment: Cytotoxicity against human PC3M cells assessed as cell viability up to 50 uM by MTT assay; format: functional, cell-based

| SMILES | Activity (PC-3M [1]) | Activity [2] [um] | EC50 [3] [µM] | Activity (PC-3M [4]) |
| --- | --- | --- | --- | --- |
| O=C1NC(=O)/C(=C/c2ccccc2-c2cccs2)N1 | inactive | 50 | – | – |
| CCSc1ccc(/C=C2\NC(=O)NC2=O)cc1 | inactive | 15.5 | 30 | – |
| O=C1NC(=O)/C(=C/c2ccc(-c3cccs3)cc2)N1 | inactive | 39 | – | – |
| O=C1NC(=O)/C(=C/c2ccc(O)cc2)N1 [4-HYDROXYPHENYLMETHYLENE HYDANTOIN] | inactive | – | 150 | inactive |
| N#Cc1cccc(/C=C2\NC(=O)NC2=O)c1 | inactive | 195 | – | – |
| O=C1NC(=O)/C(=C/c2ccccc2-c2ccccc2)N1 | inactive | 56 | – | – |
| O=C1NC(=O)/C(=C/c2cccc(-c3ccccc3)c2)N1 | inactive | 76 | – | – |
| Cc1ccc(/C=C2\NC(=O)NC2=O)c(F)c1F | inactive | 175 | – | – |
